Measured values as given in ChEMBL document CHEMBL2169800 (J Med Chem, 2012).
Blank lines part the entries; values can stand above or below the molecule they belong to. Active and inactive are the calls of the source. The rule behind the calls is not given here.

What was measured:
[1] = molecular target: T1, Prostaglandin G/H synthase 1 (Ovis aries, UniProt P05979); assay: Inhibition of ovine COX1 pre-incubated for 10 mins before arachidonic acid substrate addition by enzyme immunoassay
T1 sequence (P05979 whole entry): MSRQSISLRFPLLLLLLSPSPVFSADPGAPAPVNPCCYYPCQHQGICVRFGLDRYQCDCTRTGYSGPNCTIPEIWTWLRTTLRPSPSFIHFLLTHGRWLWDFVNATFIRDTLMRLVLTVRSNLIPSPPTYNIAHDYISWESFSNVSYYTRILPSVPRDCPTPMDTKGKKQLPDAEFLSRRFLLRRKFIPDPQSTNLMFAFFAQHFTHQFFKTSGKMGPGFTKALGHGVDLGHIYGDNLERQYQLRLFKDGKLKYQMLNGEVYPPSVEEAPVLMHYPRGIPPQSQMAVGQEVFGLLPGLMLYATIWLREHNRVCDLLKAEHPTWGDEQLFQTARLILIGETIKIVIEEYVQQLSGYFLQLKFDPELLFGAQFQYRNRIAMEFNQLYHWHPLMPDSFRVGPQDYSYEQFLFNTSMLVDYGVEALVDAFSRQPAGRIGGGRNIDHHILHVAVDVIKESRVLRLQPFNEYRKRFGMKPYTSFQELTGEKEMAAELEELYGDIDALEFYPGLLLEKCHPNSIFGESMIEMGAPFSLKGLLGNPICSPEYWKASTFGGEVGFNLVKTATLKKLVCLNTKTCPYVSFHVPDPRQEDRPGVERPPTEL
Outline: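 Ovine COX-1 pre-incubated with inhibitor for 10 min at 37 °C, then 5 μM arachidonic acid for 2 min at 37 °C. Stopped with HCl; PGH2 reduced to PGF2α with SnCl2 and measured by competitive EIA (PG antibody, PG-acetylcholinesterase conjugate), absorbance at 412 nm.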

[2] = molecular target: T2, Prostaglandin G/H synthase 2 (Homo sapiens, UniProt P35354); assay: Inhibition of human COX2 pre-incubated for 10 mins before substrate addition by enzyme immunoassay
T2 sequence (P35354 whole entry): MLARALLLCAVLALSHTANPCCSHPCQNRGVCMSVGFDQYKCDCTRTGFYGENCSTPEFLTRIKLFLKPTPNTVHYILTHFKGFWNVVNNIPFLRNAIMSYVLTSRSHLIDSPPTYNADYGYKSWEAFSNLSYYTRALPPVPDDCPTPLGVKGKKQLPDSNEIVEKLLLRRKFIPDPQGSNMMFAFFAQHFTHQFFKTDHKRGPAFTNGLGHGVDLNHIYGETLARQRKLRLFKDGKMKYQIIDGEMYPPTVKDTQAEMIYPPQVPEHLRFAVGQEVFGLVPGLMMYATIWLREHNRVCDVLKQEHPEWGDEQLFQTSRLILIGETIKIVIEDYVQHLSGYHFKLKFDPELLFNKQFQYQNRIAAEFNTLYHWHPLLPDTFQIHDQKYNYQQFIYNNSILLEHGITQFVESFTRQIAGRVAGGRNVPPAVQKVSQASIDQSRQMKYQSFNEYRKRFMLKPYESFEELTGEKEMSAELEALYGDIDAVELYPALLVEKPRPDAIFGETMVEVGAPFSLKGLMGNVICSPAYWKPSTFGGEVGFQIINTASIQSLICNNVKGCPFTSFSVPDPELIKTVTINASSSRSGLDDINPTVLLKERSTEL

[3] = molecular target: T3, Fatty-acid amide hydrolase 1 (Rattus norvegicus, UniProt P97612); assay: Inhibition of FAAH in rat brain homogenates pre-incubated for 10 mins before addition of [3H]anandamide and [3H]AEA substrates for 30 mins by liquid scintillation counting; assay type: tissue-based
T3 sequence (P97612 whole entry): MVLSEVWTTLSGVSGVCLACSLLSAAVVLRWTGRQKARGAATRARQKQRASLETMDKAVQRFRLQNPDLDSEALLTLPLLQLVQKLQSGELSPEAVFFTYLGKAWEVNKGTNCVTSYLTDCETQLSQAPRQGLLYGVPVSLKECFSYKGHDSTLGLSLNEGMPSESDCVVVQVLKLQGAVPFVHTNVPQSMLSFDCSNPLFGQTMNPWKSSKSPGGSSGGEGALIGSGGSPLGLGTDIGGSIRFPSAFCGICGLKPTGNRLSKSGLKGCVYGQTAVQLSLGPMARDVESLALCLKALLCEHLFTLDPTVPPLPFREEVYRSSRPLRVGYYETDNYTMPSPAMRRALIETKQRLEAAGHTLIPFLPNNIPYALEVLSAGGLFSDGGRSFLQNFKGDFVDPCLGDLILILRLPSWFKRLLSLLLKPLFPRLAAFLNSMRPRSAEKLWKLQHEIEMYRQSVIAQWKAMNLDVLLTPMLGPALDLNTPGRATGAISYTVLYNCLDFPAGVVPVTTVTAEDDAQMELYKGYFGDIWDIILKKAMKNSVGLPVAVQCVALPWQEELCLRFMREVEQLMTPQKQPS
Outline: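 Rat whole-brain homogenate (50 ug protein/sample) in 50 mM TRIS pH 7.4, 0.05 % fatty acid free BSA; inhibitor pre-incubated 10 min, then 1 uM unlabelled AEA plus 0.6 nM [3H]-AEA added for 30 min at 37°C. Stopped with cold 1:1 CHCl3/MeOH; aqueous phase counted.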

[4] = molecular target: T4, Fatty-acid amide hydrolase 1 (Rattus norvegicus) (UniProt P97612); details: Brain, 30 uM
T4 sequence (whole entry): T3 sequence (P97612 whole entry)

[5] = molecular target: T4, Fatty-acid amide hydrolase 1 (Rattus norvegicus); assay: Potency index, ratio of IC50 for carprofen to IC50 for compound against FAAH in rat brain homogenates pre-incubated for 10 mins before addition of [3H]anandamide and [3H]AEA substrates for 30 mins by liquid scintillation counting; assay type: tissue-based

Compound: C[C@H](C(=O)O)c1ccc2c(c1)[nH]c1ccc(Cl)cc12
IC50 [1]: 5.6 µM

Compound: C[C@@H](C(=O)O)c1ccc2c(c1)[nH]c1ccc(Cl)cc12
IC50 [1]: > 100 µM

Compound: C[C@H](C(=O)O)c1ccc2c3cc(Cl)ccc3n(C(=O)c3ccc(Cl)cc3)c2c1
IC50 [2]: 46.5 µM
IC50 ([3]; read-out: IC50): > 100 µM
IC50 [1]: 45 µM

Compound: C[C@@H](C(=O)O)c1ccc2c3cc(Cl)ccc3n(C(=O)c3ccc(Cl)cc3)c2c1
IC50 [2]: > 100 µM
IC50 ([3]; read-out: IC50): 14.9 µM
IC50 [1]: > 100 µM

Compound: C[C@H](C(=O)O)c1ccc2c3cc(Cl)ccc3n(C(=O)c3cocn3)c2c1
IC50 [2]: 2.5 µM
IC50 ([3]; read-out: IC50): > 100 µM
IC50 [1]: 4.1 µM

Compound: C[C@@H](C(=O)O)c1ccc2c3cc(Cl)ccc3n(C(=O)c3cocn3)c2c1
IC50 [2]: > 100 µM
IC50 ([3]; read-out: IC50): 53.2 µM
IC50 [1]: > 100 µM

Compound: COc1cccc(Cn2c3ccc(Cl)cc3c3ccc(C(C)C(=O)O)cc32)c1 (racemic)
IC50 [2]: > 100 µM
IC50 ([3]; read-out: IC50): 32.5 µM
IC50 [1]: > 100 µM

Compound: CC(C(=O)O)c1ccc2c3cc(Cl)ccc3n(C(=O)c3ccc(F)cc3)c2c1 (racemic)
IC50 [2]: > 100 µM
IC50 ([3]; read-out: IC50): 30.9 µM
IC50 [1]: > 100 µM

Compound: COc1ccc(C(=O)n2c3ccc(Cl)cc3c3ccc(C(C)C(=O)O)cc32)cc1 (racemic)
IC50 [2]: > 100 µM
IC50 ([3]; read-out: IC50): 10.6 µM
IC50 [1]: > 100 µM

Compound: CC(C(=O)O)c1ccc2c3cc(Cl)ccc3n(C(=O)c3cccc(Cl)c3)c2c1 (racemic)
IC50 [2]: > 100 µM
IC50 ([3]; read-out: IC50): 20.1 µM
IC50 [1]: > 100 µM

Compound: CC(C(=O)O)c1ccc2c3cc(Cl)ccc3n(C(=O)c3ccccc3Cl)c2c1 (racemic)
IC50 [2]: > 100 µM
IC50 ([3]; read-out: IC50): 59.6 µM
IC50 [1]: > 100 µM

Compound: CC(C(=O)O)c1ccc2c3cc(Cl)ccc3n(C(=O)c3ccc(Cl)c(Cl)c3)c2c1 (racemic)
IC50 [2]: > 100 µM
IC50 ([3]; read-out: IC50): > 100 µM
IC50 [1]: > 100 µM

Compound: CC(C(=O)O)c1ccc2c3cc(Cl)ccc3n(C(=O)c3cocn3)c2c1 (racemic)
IC50 [2]: 27.8 µM
IC50 ([3]; read-out: IC50): 84.8 µM
IC50 [1]: 30 µM

Compound: CC(C(=O)O)c1ccc2c3cc(Cl)ccc3n(C(=O)c3cnc[nH]3)c2c1 (racemic)
IC50 [2]: > 100 µM
IC50 ([3]; read-out: IC50): 5.6 µM
IC50 [1]: 12.8 µM

Compound: CC(C(=O)O)c1ccc2c3cc(Cl)ccc3n(C(=O)c3cscn3)c2c1 (racemic)
IC50 [2]: > 100 µM
IC50 ([3]; read-out: IC50): > 100 µM
IC50 [1]: > 100 µM

Compound: CC(C(=O)O)c1ccc2c3cc(Cl)ccc3n(C)c2c1 (racemic)
IC50 [2]: > 100 µM
IC50 ([3]; read-out: IC50): 15.5 µM
IC50 [1]: > 100 µM

Compound: CC(C(=O)O)c1ccc2c3cc(Cl)ccc3n(Cc3ccccc3)c2c1 (racemic)
IC50 [2]: > 100 µM
IC50 ([3]; read-out: IC50): 23.3 µM
IC50 [1]: > 100 µM

Compound: CC(C(=O)O)c1ccc2c3cc(Cl)ccc3n(Cc3ccc(C#N)cc3)c2c1 (racemic)
IC50 [2]: > 100 µM
IC50 ([3]; read-out: IC50): 33.4 µM
IC50 [1]: > 100 µM

Compound: CC(C(=O)O)c1ccc2c3cc(Cl)ccc3n(Cc3ccc(Cl)cc3)c2c1 (racemic)
IC50 [2]: > 100 µM
IC50 ([3]; read-out: IC50): 10.2 µM
IC50 [1]: > 100 µM

Compound: COc1ccc(Cn2c3ccc(Cl)cc3c3ccc(C(C)C(=O)O)cc32)cc1 (racemic)
IC50 [2]: > 100 µM
IC50 ([3]; read-out: IC50): 8.4 µM
IC50 [1]: > 100 µM

Compound: COc1ccccc1Cn1c2ccc(Cl)cc2c2ccc(C(C)C(=O)O)cc21 (racemic)
inhibition [4]: inactive
IC50 [2]: > 100 µM
IC50 ([3]; read-out: IC50): > 100 µM
IC50 [1]: > 100 µM

Compound: CCCCCCS(=O)(=O)n1c2ccc(Cl)cc2c2ccc(C(C)C(=O)O)cc21 (racemic)
IC50 [2]: > 100 µM
IC50 ([3]; read-out: IC50): 50.3 µM
IC50 [1]: > 100 µM

Compound: CCCCCCNC(=O)n1c2ccc(Cl)cc2c2ccc(C(C)C(=O)O)cc21 (racemic)
IC50 [2]: > 100 µM
IC50 ([3]; read-out: IC50): 3.2 µM
IC50 [1]: > 100 µM

Compound: CNC(=O)n1c2ccc(Cl)cc2c2ccc(C(C)C(=O)O)cc21 (racemic)
IC50 [2]: > 100 µM
IC50 ([3]; read-out: IC50): > 100 µM
IC50 [1]: > 100 µM

Compound: CCCCNC(=O)n1c2ccc(Cl)cc2c2ccc(C(C)C(=O)O)cc21 (racemic)
IC50 [2]: > 100 µM
IC50 ([3]; read-out: IC50): > 100 µM
IC50 [1]: > 100 µM

Compound: CCCCCCCCNC(=O)n1c2ccc(Cl)cc2c2ccc(C(C)C(=O)O)cc21 (racemic)
IC50 [2]: > 100 µM
IC50 ([3]; read-out: IC50): 26.8 µM
IC50 [1]: 15.4 µM

Compound: CC(C(=O)O)c1ccc2c3cc(Cl)ccc3n(C(=O)Nc3ccc(Cl)cc3)c2c1 (racemic)
IC50 [2]: > 100 µM
IC50 ([3]; read-out: IC50): 102 µM
IC50 [1]: 41.3 µM

Compound: CCCCCCN(C)C(=O)n1c2ccc(Cl)cc2c2ccc(C(C)C(=O)O)cc21 (racemic)
IC50 [2]: > 100 µM
IC50 ([3]; read-out: IC50): > 100 µM
IC50 [1]: > 100 µM

Compound: CC(C(=O)O)c1ccc2c3cc(Cl)ccc3n(C(=O)NC3CCCCC3)c2c1 (racemic)
IC50 [2]: > 100 µM
IC50 ([3]; read-out: IC50): > 100 µM
IC50 [1]: > 100 µM

Compound: CCCCCCOC(=O)n1c2ccc(Cl)cc2c2ccc(C(C)C(=O)O)cc21 (racemic)
IC50 [2]: > 100 µM
IC50 ([3]; read-out: IC50): 31.6 µM
IC50 [1]: 17.2 µM

Compound: CC(=O)n1c2ccc(Cl)cc2c2ccc(C(C)C(=O)O)cc21 (racemic)
IC50 [2]: > 100 µM
IC50 ([3]; read-out: IC50): > 100 µM
IC50 [1]: > 100 µM

Compound: CC(C(=O)O)c1ccc2c3cc(Cl)ccc3n(C(=O)c3ccccc3)c2c1 (racemic)
IC50 [2]: > 100 µM
IC50 ([3]; read-out: IC50): 25.4 µM
IC50 [1]: > 100 µM

Compound: CC(C(=O)O)c1ccc2c3cc(Cl)ccc3n(C(=O)c3ccc(Cl)cc3)c2c1 (racemic)
IC50 [2]: 72.3 µM
IC50 ([3]; read-out: IC50): 22 µM
IC50 [1]: 74.3 µM

Compound: CC(C(=O)O)c1ccc2c(c1)[nH]c1ccccc12 (racemic)
IC50 [2]: > 100 µM
IC50 ([3]; read-out: IC50): 4.6 µM
IC50 [1]: > 100 µM

Compound: COC(=O)C(C)c1ccc2c(c1)[nH]c1ccc(Cl)cc12 (racemic)
IC50 [2]: > 100 µM
IC50 ([3]; read-out: IC50): 22.1 µM
IC50 [1]: > 100 µM

Compound: CC(C(=O)NCCO)c1ccc2c(c1)[nH]c1ccc(Cl)cc12 (racemic)
IC50 [2]: > 100 µM
IC50 ([3]; read-out: IC50): > 100 µM
IC50 [1]: > 100 µM

Compound: CC(C(=O)Nc1ccccc1)c1ccc2c(c1)[nH]c1ccc(Cl)cc12 (racemic)
Ratio IC50 [5]: 26
IC50 [2]: > 100 µM
IC50 ([3]; read-out: IC50): 2.9 µM
IC50 [1]: > 100 µM

Compound: CC(C(=O)O)c1ccc2c3cc(Cl)ccc3n(S(=O)(=O)c3ccc(Cl)cc3)c2c1 (racemic)
IC50 [2]: > 100 µM
IC50 ([3]; read-out: IC50): 4.8 µM
IC50 [1]: > 100 µM

Compound: CC(C(=O)O)c1ccc2c(c1)[nH]c1ccc(Cl)cc12 (racemic) [CARPROFEN]
IC50 [1]: 22.3 µM

IC50 [3]: Not Active
Compound: CC(C)Cc1ccc(C(C)C(=O)O)cc1 (centres undefined) [IBUPROFEN]
